Assay results as given in ChEMBL document CHEMBL3244187, “Structure--activity relationships in cephalosporins prepared from penicillins. 2. Analogues of cephalexin substituted in the 3-methyl group” (J Med Chem, 1977).
In brackets after ≈: the same amount, converted by molar mass.

Legend:
Staphylococcus aureus [1] = experiment: Antibacterial activity against beta-lactamase producing benzylpenicillin-resistant Staphylococcus aureus Russell after 18 hrs by serial dilution method; type: functional
Outline: (§1)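 MICs by serial dilution on nutrient agar. Inoculum 0.001 mL of undiluted overnight broth culture. Plates incubated 18 h at 37 °C before reading. The S. aureus Russell strain produces β-lactamase and resists benzylpenicillin.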

Escherichia coli = experiment: Antibacterial activity against Escherichia coli after 18 hrs by serial dilution method; type: functional
Outline: (§2)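 MICs by serial dilution on nutrient agar. Inoculum 0.001 mL of undiluted overnight broth culture. Plates incubated at 37 °C for 18 h before reading.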

Salmonella typhi = experiment: Antibacterial activity against Salmonella typhi after 18 hrs by serial dilution method; type: functional, Salmonella enterica subsp. enterica serovar Typhi; settings: Salmonella enterica; outline: as §1
Shigella sonnei = experiment: Antibacterial activity against Shigella sonnei after 18 hrs by serial dilution method; type: functional; outline: as §2
Klebsiella aerogenes = experiment: Antibacterial activity against Klebsiella aerogenes after 18 hrs by serial dilution method; type: functional; outline: as §2
Proteus mirabilis = experiment: Antibacterial activity against Proteus mirabilis after 18 hrs by serial dilution method; type: functional; outline: as §2
Staphylococcus aureus [2] = experiment: Antibacterial activity against Staphylococcus aureus Oxford after 18 hrs by serial dilution method; type: functional; outline: as §2
[3] = Drug level in mouse blood at 50 mg/kg, po after 10 mins by microbiological assay; type: ADME, organism-based; parameters: dose 50 mg/kg, route oral; settings: read-out: Drug uptake
Outline: (§3)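 Mice given a single 50 mg/kg dose by the route in the line. Groups of five killed at each time point and blood taken from the cut axilla, heparinized and stored at 4 °C. Blood assayed the same day by large-plate microbiological assay with Sarcina lutea NCTC 8340, overnight at 30 °C. Standards made in mouse blood, with pH 7.2 phosphate-buffered saline as diluent.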

[4] = Drug level in mouse blood at 50 mg/kg, po after 20 mins by microbiological assay; type: ADME, organism-based; parameters: dose 50 mg/kg, route oral; settings: read-out: Drug uptake; outline: as §3
[5] = Drug level in mouse blood at 50 mg/kg, po after 30 mins by microbiological assay; type: ADME, organism-based; parameters: dose 50 mg/kg, route oral; settings: read-out: Drug uptake; outline: as §3
[6] = Drug level in mouse blood at 50 mg/kg, po after 1 hr by microbiological assay; type: ADME, organism-based; parameters: dose 50 mg/kg, route oral; settings: read-out: Drug uptake; outline: as §3
[7] = Drug level in mouse blood at 50 mg/kg, po after 2 hrs by microbiological assay; type: ADME, organism-based; parameters: dose 50 mg/kg, route oral; settings: read-out: Drug uptake; outline: as §3
[8] = Drug level in mouse blood at 50 mg/kg, po after 4 hrs by microbiological assay; type: ADME, organism-based; parameters: dose 50 mg/kg, route oral; settings: read-out: Drug uptake; outline: as §3
[9] = Drug level in mouse blood at 50 mg/kg, sc after 10 mins by microbiological assay; type: ADME, organism-based; parameters: dose 50 mg/kg, route subcutaneous; settings: read-out: Drug uptake; outline: as §3
[10] = Drug level in mouse blood at 50 mg/kg, sc after 20 mins by microbiological assay; type: ADME, organism-based; parameters: dose 50 mg/kg, route subcutaneous; settings: read-out: Drug uptake; outline: as §3
[11] = Drug level in mouse blood at 50 mg/kg, sc after 30 mins by microbiological assay; type: ADME, organism-based; parameters: dose 50 mg/kg, route subcutaneous; settings: read-out: Drug uptake; outline: as §3
[12] = Drug level in mouse blood at 50 mg/kg, sc after 1 hr by microbiological assay; type: ADME, organism-based; parameters: dose 50 mg/kg, route subcutaneous; settings: read-out: Drug uptake; outline: as §3
[13] = Drug level in mouse blood at 50 mg/kg, sc after 2 hrs by microbiological assay; type: ADME, organism-based; parameters: dose 50 mg/kg, route subcutaneous; settings: read-out: Drug uptake; outline: as §3
[14] = Drug level in mouse blood at 50 mg/kg, sc after 4 hrs by microbiological assay; type: ADME, organism-based; parameters: dose 50 mg/kg, route subcutaneous; settings: read-out: Drug uptake; outline: as §3
[15] = Drug level in mouse blood at 50 mg/kg, iv after 10 mins by microbiological assay; type: ADME, organism-based; parameters: dose 50 mg/kg, route intravenous; settings: read-out: Drug uptake; outline: as §3
[16] = Drug level in mouse blood at 50 mg/kg, iv after 20 mins by microbiological assay; type: ADME, organism-based; parameters: dose 50 mg/kg, route intravenous; settings: read-out: Drug uptake; outline: as §3
[17] = Drug level in mouse blood at 50 mg/kg, iv after 30 mins by microbiological assay; type: ADME, organism-based; parameters: dose 50 mg/kg, route intravenous; settings: read-out: Drug uptake; outline: as §3
[18] = Drug level in mouse blood at 50 mg/kg, iv after 1 hr by microbiological assay; type: ADME, organism-based; parameters: dose 50 mg/kg, route intravenous; settings: read-out: Drug uptake; outline: as §3
[19] = Drug level in mouse blood at 50 mg/kg, iv after 2 hrs by microbiological assay; type: ADME, organism-based; parameters: dose 50 mg/kg, route intravenous; settings: read-out: Drug uptake; outline: as §3
[20] = Drug level in mouse blood at 50 mg/kg, iv after 4 hrs by microbiological assay; type: ADME, organism-based; parameters: dose 50 mg/kg, route intravenous; settings: read-out: Drug uptake; outline: as §3

N[C@@H](C(=O)N[C@@H]1C(=O)N2C(C(=O)O)=C(Cc3ccccc3C(F)(F)F)CS[C@H]12)c1ccccc1
MIC (Staphylococcus aureus [1]): 5 µg/mL (≈ 10.2 µM)
MIC (Escherichia coli): > 100 µg/mL
MIC (Salmonella typhi): > 100 µg/mL
MIC (Shigella sonnei): > 100 µg/mL
MIC (Klebsiella aerogenes): > 100 µg/mL
MIC (Proteus mirabilis): > 100 µg/mL
MIC (Staphylococcus aureus [2]): 0.5 µg/mL (≈ 1.02 µM)

CC(=O)OCCC1=C(C(=O)O)N2C(=O)[C@@H](NC(=O)[C@H](N)c3ccccc3)[C@H]2SC1
MIC (Staphylococcus aureus [1]): 10 µg/mL (≈ 23.8 µM)
MIC (Escherichia coli): > 50 µg/mL
MIC (Salmonella typhi): 25 µg/mL (≈ 59.6 µM)
MIC (Shigella sonnei): 50 µg/mL (≈ 119 µM)
MIC (Klebsiella aerogenes): 25 µg/mL (≈ 59.6 µM)
MIC (Proteus mirabilis): > 50 µg/mL
MIC (Staphylococcus aureus [2]): 0.5 µg/mL (≈ 1.19 µM)

Cc1ccncc1CC1=C(C(=O)O)N2C(=O)[C@@H](NC(=O)[C@H](N)c3ccccc3)[C@H]2SC1
MIC (Staphylococcus aureus [1]): 12.5 µg/mL (≈ 28.5 µM)
MIC (Escherichia coli): 12.5 µg/mL (≈ 28.5 µM)
MIC (Salmonella typhi): 5 µg/mL (≈ 11.4 µM)
MIC (Shigella sonnei): 12.5 µg/mL (≈ 28.5 µM)
MIC (Klebsiella aerogenes): 12.5 µg/mL (≈ 28.5 µM)
MIC (Proteus mirabilis): 25 µg/mL (≈ 57 µM)
MIC (Staphylococcus aureus [2]): 0.12 µg/mL (≈ 0.274 µM)

N[C@@H](C(=O)N[C@@H]1C(=O)N2C(C(=O)O)=C(Cc3ccccn3)CS[C@H]12)c1ccccc1
MIC (Staphylococcus aureus [1]): 12.5 µg/mL (≈ 29.4 µM)
MIC (Escherichia coli): 50 µg/mL (≈ 118 µM)
MIC (Salmonella typhi): 12.5 µg/mL (≈ 29.4 µM)
MIC (Shigella sonnei): 25 µg/mL (≈ 58.9 µM)
MIC (Klebsiella aerogenes): > 500 µg/mL
MIC (Proteus mirabilis): 50 µg/mL (≈ 118 µM)
MIC (Staphylococcus aureus [2]): 1.25 µg/mL (≈ 2.94 µM)

CC(=O)OCC1=C(C(=O)O)N2C(=O)[C@@H](NC(=O)[C@H](N)c3ccccc3)[C@H]2SC1 [CEPHALOGLYCIN]
MIC (Staphylococcus aureus [1]): 2.5 µg/mL (≈ 6.17 µM)
MIC (Escherichia coli): 5 µg/mL (≈ 12.3 µM)
MIC (Salmonella typhi): 1.25 µg/mL (≈ 3.08 µM)
MIC (Shigella sonnei): 2.5 µg/mL (≈ 6.17 µM)
MIC (Klebsiella aerogenes): 5 µg/mL (≈ 12.3 µM)
MIC (Proteus mirabilis): 5 µg/mL (≈ 12.3 µM)
concentration at 10 min [3]: 1700 ng/mL
concentration at 20 min [4]: 2600 ng/mL
concentration at 0.5 h [5]: 2000 ng/mL
concentration at 1 h [6]: 600 ng/mL
concentration at 2 h [7]: 700 ng/mL
concentration at 4 h [8]: 70 ng/mL
concentration at 10 min [9]: 37100 ng/mL
concentration at 20 min [10]: 30200 ng/mL
concentration at 0.5 h [11]: 21700 ng/mL
concentration at 1 h [12]: 3100 ng/mL
concentration at 2 h [13]: 200 ng/mL
concentration at 4 h [14]: < 100 ng/mL
concentration at 10 min [15]: 62400 ng/mL
concentration at 20 min [16]: 40200 ng/mL
concentration at 0.5 h [17]: 11000 ng/mL
concentration at 1 h [18]: 1500 ng/mL
concentration at 2 h [19]: < 100 ng/mL
concentration at 4 h [20]: < 100 ng/mL
MIC (Staphylococcus aureus [2]): 1.25 µg/mL (≈ 3.08 µM)

N[C@@H](C(=O)N[C@@H]1C(=O)N2C(C(=O)O)=C(Cc3ccccc3C(=O)O)CS[C@H]12)c1ccccc1
MIC (Staphylococcus aureus [1]): 12.5 µg/mL (≈ 26.7 µM)
MIC (Salmonella typhi): 50 µg/mL (≈ 107 µM)
MIC (Shigella sonnei): 12.5 µg/mL (≈ 26.7 µM)
concentration at 10 min [3]: 1100 ng/mL
concentration at 20 min [4]: 1400 ng/mL
concentration at 0.5 h [5]: 2400 ng/mL
concentration at 1 h [6]: 3200 ng/mL
concentration at 2 h [7]: 2800 ng/mL
concentration at 4 h [8]: 3200 ng/mL
concentration at 10 min [9]: 63200 ng/mL
concentration at 20 min [10]: 66000 ng/mL
concentration at 0.5 h [11]: 58000 ng/mL
concentration at 1 h [12]: 49200 ng/mL
concentration at 2 h [13]: 40600 ng/mL
concentration at 4 h [14]: 31200 ng/mL
concentration at 10 min [15]: 102000 ng/mL
concentration at 20 min [16]: 83600 ng/mL
concentration at 0.5 h [17]: 75400 ng/mL
concentration at 1 h [18]: 64400 ng/mL
concentration at 2 h [19]: 29100 ng/mL
concentration at 4 h [20]: 18100 ng/mL

COC(=O)CC1=C(C(=O)O)N2C(=O)[C@@H](NC(=O)[C@H](N)c3ccccc3)[C@H]2SC1
MIC (Staphylococcus aureus [1]): 16 µg/mL (≈ 39.5 µM)
MIC (Escherichia coli): 31 µg/mL (≈ 76.5 µM)
MIC (Salmonella typhi): 8 µg/mL (≈ 19.7 µM)
MIC (Shigella sonnei): 16 µg/mL (≈ 39.5 µM)
MIC (Klebsiella aerogenes): 63 µg/mL (≈ 155 µM)
MIC (Proteus mirabilis): 63 µg/mL (≈ 155 µM)
MIC (Staphylococcus aureus [2]): 0.5 µg/mL (≈ 1.23 µM)

N[C@@H](C(=O)N[C@@H]1C(=O)N2C(C(=O)O)=C(Cc3ccccc3)CS[C@H]12)c1ccccc1
MIC (Staphylococcus aureus [1]): 2.5 µg/mL (≈ 5.9 µM)
MIC (Escherichia coli): 25 µg/mL (≈ 59 µM)
MIC (Salmonella typhi): 25 µg/mL (≈ 59 µM)
MIC (Shigella sonnei): 25 µg/mL (≈ 59 µM)
MIC (Klebsiella aerogenes): 25 µg/mL (≈ 59 µM)
MIC (Proteus mirabilis): 50 µg/mL (≈ 118 µM)
concentration at 10 min [3]: 110 ng/mL
concentration at 20 min [4]: 180 ng/mL
concentration at 0.5 h [5]: 210 ng/mL
concentration at 1 h [6]: 190 ng/mL
concentration at 2 h [7]: 340 ng/mL
concentration at 4 h [8]: 150 ng/mL
MIC (Staphylococcus aureus [2]): 0.1 µg/mL (≈ 0.236 µM)
